Assay results: PMC4467241 (Clinical Pharmacology in Drug Development, 2014)
pIC50: −log10 of the molar value. Read-outs that look alike come from different tables or passages of the source. Marks after values point to notes of the source that are not given here.

Experiments:
[1] = healthy subjects, Apremilast 30 mg BID; cited from earlier work
OCT2 = settings: stated in introduction, no reference given; cited from earlier work
OATP1B3 [2] = settings: stated in introduction, no reference given; cited from earlier work
[3] = tested on: organic anion transporting polypeptide (OATP)1B1; settings: stated in introduction, no reference given; cited from earlier work
[4] = cited from earlier work
P-glycoprotein (P-gp) [5] = settings: read-out: IC50 (P-gp inhibition); in vitro, weak inhibitor; cited from earlier work
OAT3 [6] = settings: stated in introduction, no reference given; cited from earlier work
OAT3 [7] = settings: stated in introduction, no reference given; cited from earlier work; remark: listed apart in the source
OATP1B3 [8] = settings: stated in introduction, no reference given; cited from earlier work; remark: listed apart in the source
[9] = tested on: organic anion transporter (OAT)1; settings: stated in introduction, no reference given; cited from earlier work
P-glycoprotein (P-gp) [10] = settings: in vitro; cited from earlier work
BCRP = settings: in vitro, no reference printed, cited from earlier work
OATP1B1 = settings: read-out: IC50 (OATP1B1 inhibition); weak inhibitor; no reference given; cited from earlier work
[11] = Steady-state plasma pharmacokinetics of apremilast alone; assay type: in vivo, human; settings: for CLss/F / Cmin: steady-state
Method in brief: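 Test compound was given at 30 mg Q12h for 12 doses, with a single co-drug dose added on Day 8. Citrated plasma was sampled predose and at 0.5–12 h after the morning dose on Days 7 and 8, then assayed by liquid-liquid extraction LC–MS/MS. Noncompartmental AUC0–τ and Cmax were derived, with ANOVA on log values (treatment fixed, subject random), geometric-mean ratio with 90% CI, and Hodges–Lehmann tmax.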

[12] = no reference given, cited from earlier work; for Apparent clearance: prior studies
[13] = tested on: organic cation transporter (OCT)2; settings: stated in introduction, no reference given; cited from earlier work
[14] = tested on: multidrug resistance protein (MRP)1; settings: stated in introduction, no reference given; cited from earlier work
MRP4 = settings: stated in introduction, no reference given; cited from earlier work
[15] = tested on: breast cancer resistance protein (BCRP); settings: stated in introduction, no reference given; cited from earlier work
MRP2 = settings: in vitro, no reference printed, cited from earlier work
MRP3 = settings: read-out: IC50 (MRP3 inhibition); weak inhibitor; no reference given; cited from earlier work
OAT1 = settings: read-out: IC50 (OAT1 inhibition); weak inhibitor; no reference given; cited from earlier work
[16] = assay type: in vivo, human
Method in brief: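 Heparinised plasma was taken predose and at 0.5–48 h, spun within 30 min and stored at −70 °C. Parent and metabolite were measured by SPE LC–MS/MS; noncompartmental AUC, with ANOVA on log values giving geometric-mean ratio and 90% CI.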

[17] = Apremilast 30 mg Q12H alone (Day 7), plasma, N = 15, arithmetic mean (SD)
[18] = both, human, plasma, oral, 30 mg
[19] = 7-OH MTX in plasma after MTX 10 mg oral + Apremilast 30 mg Q12H (Day 8), N = 1
[20] = 7-OH MTX in plasma after MTX 10 mg oral alone (Day 1), N = 1
[21] = 7-OH MTX in plasma after MTX 12.5 mg oral + Apremilast 30 mg Q12H (Day 8), N = 1
[22] = 7-OH MTX in plasma after MTX 12.5 mg oral alone (Day 1), N = 1
[23] = 7-OH MTX in plasma after MTX 17.5 mg oral + Apremilast 30 mg Q12H (Day 8), N = 1
[24] = 7-OH MTX in plasma after MTX 17.5 mg oral alone (Day 1), N = 1
[25] = 7-OH MTX in plasma, ANOVA, N = 15
[26] = 7-OH MTX in plasma, all dose groups, N = 15, acceptance range 80–125%

Structure (SMILES): CCOc1cc(C(CS(C)(=O)=O)N2C(=O)c3cccc(NC(C)=O)c3C2=O)ccc1OC1OC(C(=O)O)C(O)C(O)C1O (centres unmarked) [M12]
- AUC relative to Apremilast [1]: approximately 1.7 fold
- Cmax relative to Apremilast [1]: ~1.25 fold

Structure (SMILES): CCOc1cc([C@@H](CS(C)(=O)=O)N2C(=O)c3cccc(NC(C)=O)c3C2=O)ccc1OC [APR, apremilast]
- Inhibition of OCT2 (OCT2): does not inhibit
- Inhibition of OATP1B3 (OATP1B3 [2]): does not inhibit
- Substrate of OATP1B1 [3]: not a substrate
- Oral bioavailability ([4]; in humans): ~73%
- Excreted unchanged in urine ([4]; orally administered): less than 3%
- pIC50 (P-glycoprotein (P-gp) [5]): < 4.30
- Inhibition of OAT3 (OAT3 [6]): does not inhibit
- Substrate of OAT3 (OAT3 [7]): not a substrate
- Substrate of OATP1B3 (OATP1B3 [8]): not a substrate
- Substrate of OAT1 [9]: not a substrate
- Substrate of P-gp (P-glycoprotein (P-gp) [10]): substrate
- Inhibition of BCRP (BCRP; listed as Apremilast): does not inhibit
- Inhibition of BCRP (BCRP; listed as apremilast): not an inhibitor
- pIC50 (OATP1B1): < 5.00
- CLss/F ([11]; Apremilast 30 mg Q12H + MTX (Day 8), plasma, N = 13, arithmetic mean, excludes data with R^2 < 0.9): 156 ^b (86.3) mL/min
- Cmin ([11]; Apremilast 30 mg Q12H + MTX (Day 8), plasma, N = 15, arithmetic mean (SD)): 242 (153) ng/mL
- CLss/F [11, 17]: 153 (78.6) mL/min
- Cmin [11, 17]: 248 (153) ng/mL
- tmax median difference (“APR + MTX” − “APR”) ([11]; apremilast in plasma, 30 mg Q12H, N = 15, Hodges–Lehmann): 0 ^c hr
- Cmax ratio of geometric means (“methotrexate + apremilast”/“apremilast”) ([11]; apremilast in plasma, 30 mg Q12H, N = 15, acceptance range 80–125%): 95.00
- AUC0–τ ratio of geometric means (“methotrexate + apremilast”/“apremilast”) ([11]; apremilast in plasma, 30 mg Q12H, acceptance range 80–125%): 99.30
- Intra-subject CV% of AUC0–τ ([11]; apremilast in plasma, ANOVA): 9.66%
- Intra-subject CV% of Cmax ([11]; apremilast in plasma, ANOVA, N = 15): 12.07%
- 90% CI for Cmax and AUCtau versus FDA acceptance range of 80–125% ([11]; apremilast with versus without methotrexate): within the acceptance range for equivalency
- AUC [11, 18]: 4110 ng·h/mL
- Cmax [11, 18]: 584 ng/mL
- tmax [11, 18]: 2 h
- Time by which steady-state is achieved ([12]; healthy volunteer studies, Apremilast administered BID): ≤ 36 h
- Apparent clearance ([12]; in healthy subjects): ~10 L/h
- Apparent clearance ([12]; in patients): 8.7 L/h
- Substrate of OCT2 [13]: not a substrate
- Inhibition of MRP1 [14]: does not inhibit
- Inhibition of MRP4 (MRP4): does not inhibit
- Substrate of BCRP [15]: not a substrate
- Inhibition of MRP2 (MRP2; listed as Apremilast): does not inhibit
- Inhibition of MRP2 (MRP2; listed as apremilast): not an inhibitor
- pIC50 (MRP3): < 5.00
- pIC50 (OAT1): < 5.00

Structure (SMILES): CN(Cc1nc2c(N)nc(N)nc2[nH]c1=O)c1ccc(C(=O)N[C@@H](CCC(=O)O)C(=O)O)cc1 [7-OH MTX, 7-hydroxy methotrexate]
- AUC0–t [16, 19]: 620 ng·h/mL
- AUC0–∞ [16, 19]: 650 ng·h/mL
- Cmax [16, 19]: 32.9 ng/mL
- t1/2 [16, 19]: 10.9 h
- tmax [16, 19]: 6.00 h
- AUC0–t [16, 20]: 430 ng·h/mL
- AUC0–∞ [16, 20]: 460 ng·h/mL
- Cmax [16, 20]: 21.0 ng/mL
- t1/2 [16, 20]: 11.9 h
- tmax [16, 20]: 5.98 h
- AUC0–t [16, 21]: 1,670 hr ng/mL
- AUC0–∞ [16, 21]: 1,820 hr ng/mL
- Cmax [16, 21]: 72.8 ng/mL
- t1/2 [16, 21]: 12.0 h
- tmax [16, 21]: 6.00 h
- AUC0–t [16, 22]: 1,220 hr ng/mL
- AUC0–∞ [16, 22]: 1,370 hr ng/mL
- Cmax [16, 22]: 52.8 ng/mL
- t1/2 [16, 22]: 14.2 h
- tmax [16, 22]: 6.00 h
- tmax ([16]; 7-OH MTX in plasma after MTX 15 mg oral alone (Day 1), N = 6, median (range)): 7.52 (6.00–12.00) hr
- AUC0–t [16, 23]: 1,170 hr ng/mL
- AUC0–∞ [16, 23]: 1,290 hr ng/mL
- Cmax [16, 23]: 48.9 ng/mL
- t1/2 [16, 23]: 12.2 h
- tmax [16, 23]: 9.00 h
- AUC0–t [16, 24]: 1,170 hr ng/mL
- AUC0–∞ [16, 24]: 1,300 hr ng/mL
- Cmax [16, 24]: 45.4 ng/mL
- t1/2 [16, 24]: 13.0 h
- tmax [16, 24]: 6.00 h
- tmax ([16]; 7-OH MTX in plasma after MTX 20 mg oral alone (Day 1), N = 6, median (range)): 7.54 (5.95–9.00) hr
- Intra-subject CV% of AUC0–t [16, 25]: 19.89%
- Intra-subject CV% of AUC0–∞ [16, 25]: 19.34%
- Intra-subject CV% of Cmax [16, 25]: 17.84%
- tmax median difference (“MTX + Apremilast” − “MTX”) ([16]; 7-OH MTX in plasma, all dose groups, N = 15, Hodges–Lehmann): 0.005 ^c hr
- AUC0–t ratio of geometric means (“methotrexate + apremilast”/“methotrexate”) [16, 26]: 98.59
- AUC0–∞ ratio of geometric means (“methotrexate + apremilast”/“methotrexate”) [16, 26]: 98.24
- Cmax ratio of geometric means (“methotrexate + apremilast”/“methotrexate”) [16, 26]: 104.01
- 90% CI for Cmax, AUC0–t and AUC0–∞ versus FDA acceptance range of 80–125% ([16]; 7-hydroxy methotrexate, methotrexate with versus without apremilast): within the acceptance range for equivalency
